Measurements: ChEMBL document CHEMBL4616614, “Discovery of thieno[2,3-d]pyrimidin-4(3H)-one derivatives as a new class of ROCK inhibitors” (Bioorg Med Chem Lett, 2020)
pIC50: −log10 of the molar value.

How the values were obtained:
[1] = molecular target: Rho-associated protein kinase 2 (Homo sapiens, UniProt O75116); experiment: Inhibition of recombinant human ROCK2 (11 to 552 residues) using KEAKEKRQEQIAKRRRLSSLRASTSKSGGSQK as substrate incubated for 40 mins in presence of [gamma-33P]ATP by radiometric scintillation assay
[2] = molecular target: Rho-associated protein kinase 1 (Homo sapiens, UniProt Q13464); experiment: Inhibition of recombinant human ROCK1 (17 to 535 residues) using KEAKEKRQEQIAKRRRLSSLRASTSKSGGSQK as substrate incubated for 40 mins in presence of [gamma-33P]ATP by radiometric scintillation assay
In short: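 IC50 values determined through a commercial kinase profiling service, with ATP at 10 µM.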

Chain of Rho-associated protein kinase 1 (Q13464 whole entry, the tested form may be a part): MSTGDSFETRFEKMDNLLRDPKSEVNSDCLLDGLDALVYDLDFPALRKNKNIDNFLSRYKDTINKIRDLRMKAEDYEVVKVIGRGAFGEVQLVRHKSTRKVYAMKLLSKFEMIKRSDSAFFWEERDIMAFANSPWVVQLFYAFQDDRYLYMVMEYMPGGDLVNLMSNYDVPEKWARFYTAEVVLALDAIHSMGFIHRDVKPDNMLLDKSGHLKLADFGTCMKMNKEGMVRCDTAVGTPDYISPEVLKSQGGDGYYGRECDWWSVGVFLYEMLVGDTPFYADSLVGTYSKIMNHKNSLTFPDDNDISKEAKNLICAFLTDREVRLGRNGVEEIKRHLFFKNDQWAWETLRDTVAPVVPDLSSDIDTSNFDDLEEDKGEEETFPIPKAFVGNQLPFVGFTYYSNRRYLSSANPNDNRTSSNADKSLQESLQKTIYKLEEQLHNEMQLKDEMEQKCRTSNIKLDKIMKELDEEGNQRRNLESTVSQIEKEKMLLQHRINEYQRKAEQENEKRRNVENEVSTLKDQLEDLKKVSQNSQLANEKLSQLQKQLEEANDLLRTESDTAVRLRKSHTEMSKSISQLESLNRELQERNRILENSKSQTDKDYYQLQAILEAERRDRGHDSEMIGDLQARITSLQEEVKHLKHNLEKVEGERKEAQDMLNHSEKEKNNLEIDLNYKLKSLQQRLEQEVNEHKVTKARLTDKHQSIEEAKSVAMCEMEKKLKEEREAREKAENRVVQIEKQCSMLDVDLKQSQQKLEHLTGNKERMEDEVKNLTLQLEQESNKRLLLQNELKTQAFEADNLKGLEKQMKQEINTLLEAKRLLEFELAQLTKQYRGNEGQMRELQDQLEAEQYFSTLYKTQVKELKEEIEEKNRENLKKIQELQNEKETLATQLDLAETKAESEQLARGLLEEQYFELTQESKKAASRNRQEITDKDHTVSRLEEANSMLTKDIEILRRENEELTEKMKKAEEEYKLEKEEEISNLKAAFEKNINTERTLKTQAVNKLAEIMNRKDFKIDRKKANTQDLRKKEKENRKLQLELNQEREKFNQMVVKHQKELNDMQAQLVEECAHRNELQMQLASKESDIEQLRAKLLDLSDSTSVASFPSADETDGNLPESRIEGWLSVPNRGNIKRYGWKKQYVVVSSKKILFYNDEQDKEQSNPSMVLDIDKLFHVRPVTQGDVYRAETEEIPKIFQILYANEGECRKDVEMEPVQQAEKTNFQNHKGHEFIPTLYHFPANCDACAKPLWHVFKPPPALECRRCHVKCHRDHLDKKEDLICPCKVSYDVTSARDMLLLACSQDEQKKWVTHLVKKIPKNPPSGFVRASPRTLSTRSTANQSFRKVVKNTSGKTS
Chain of Rho-associated protein kinase 2 (O75116 whole entry, the tested form may be a part): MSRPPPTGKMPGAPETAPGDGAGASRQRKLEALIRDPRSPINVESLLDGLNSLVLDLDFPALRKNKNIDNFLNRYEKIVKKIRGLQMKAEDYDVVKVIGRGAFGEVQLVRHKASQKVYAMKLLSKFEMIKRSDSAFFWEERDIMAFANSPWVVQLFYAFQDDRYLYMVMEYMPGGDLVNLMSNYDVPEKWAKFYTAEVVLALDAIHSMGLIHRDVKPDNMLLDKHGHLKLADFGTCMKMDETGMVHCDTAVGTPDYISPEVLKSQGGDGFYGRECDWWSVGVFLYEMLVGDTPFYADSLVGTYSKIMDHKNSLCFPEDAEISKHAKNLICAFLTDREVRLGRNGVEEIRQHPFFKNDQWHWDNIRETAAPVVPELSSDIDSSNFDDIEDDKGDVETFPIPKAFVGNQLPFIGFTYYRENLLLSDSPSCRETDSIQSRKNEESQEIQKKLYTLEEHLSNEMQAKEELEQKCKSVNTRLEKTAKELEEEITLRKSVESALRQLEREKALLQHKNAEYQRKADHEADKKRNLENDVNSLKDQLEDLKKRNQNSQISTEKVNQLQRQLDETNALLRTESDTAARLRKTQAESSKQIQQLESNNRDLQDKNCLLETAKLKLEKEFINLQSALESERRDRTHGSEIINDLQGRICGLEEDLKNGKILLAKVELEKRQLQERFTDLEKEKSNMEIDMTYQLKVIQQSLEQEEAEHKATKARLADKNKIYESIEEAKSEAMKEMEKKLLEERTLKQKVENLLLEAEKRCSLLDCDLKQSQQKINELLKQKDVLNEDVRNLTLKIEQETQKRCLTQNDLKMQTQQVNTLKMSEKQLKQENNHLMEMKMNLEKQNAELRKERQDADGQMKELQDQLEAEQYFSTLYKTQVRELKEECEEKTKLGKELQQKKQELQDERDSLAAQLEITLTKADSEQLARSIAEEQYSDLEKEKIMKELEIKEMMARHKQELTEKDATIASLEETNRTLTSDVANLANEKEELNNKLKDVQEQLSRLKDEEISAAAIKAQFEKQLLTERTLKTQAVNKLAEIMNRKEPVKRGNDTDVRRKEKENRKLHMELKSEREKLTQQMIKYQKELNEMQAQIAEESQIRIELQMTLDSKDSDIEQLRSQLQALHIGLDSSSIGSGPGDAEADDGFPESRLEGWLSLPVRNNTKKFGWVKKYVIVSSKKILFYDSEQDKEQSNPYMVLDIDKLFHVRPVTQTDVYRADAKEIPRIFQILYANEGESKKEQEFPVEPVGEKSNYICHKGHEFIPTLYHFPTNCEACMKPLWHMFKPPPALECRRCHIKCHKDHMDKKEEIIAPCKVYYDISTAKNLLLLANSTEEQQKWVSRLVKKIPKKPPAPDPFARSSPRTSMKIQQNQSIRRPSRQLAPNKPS

Question: `O=c1c2cc(-c3ccnc4[nH]ccc34)sc2ncn1Cc1cccc(F)c1` was tested. Which pIC50 [1] did it give?
Answer: Its pIC50 is 9.00.

Question: What about the pIC50 [2] of the same compound?
Answer: Its pIC50 is 7.89.

Question: Which results are given for `COc1cccc(Cn2cnc3sc(-c4ccnc(C)c4)cc3c2=O)c1`?
Answer: pIC50 [1]: 7.38; pIC50 [2]: 5.60

Question: Which results are given for `COc1cccc(Cn2cnc3sc(-c4ccc(N)nc4)cc3c2=O)c1`?
Answer: pIC50 [1]: < 5.00; pIC50 [2]: < 5.00

Question: How did the pIC50 [1] turn out when `COc1cccc(Cn2cnc3sc(-c4ccnc(OC)c4)cc3c2=O)c1` was run?
Answer: Its pIC50 is 5.16.

Question: And the pIC50 [2]?
Answer: The pIC50 was < 5.00.

Question: Which results are given for `O=c1c2cc(-c3ccnc4[nH]ccc34)sc2ncn1Cc1cccc(C(F)(F)F)c1`?
Answer: pIC50 [1]: 8.15; pIC50 [2]: 6.96

Question: `COc1cccc(Cn2cnc3sc(-c4ccnc(Cl)c4)cc3c2=O)c1` was tested. Which pIC50 [1] did it give?
Answer: Its pIC50 is 6.30.

Question: What about the pIC50 [2] of the same compound?
Answer: The pIC50 was < 5.00.

Question: How did the pIC50 [1] turn out when `COc1cccc(Cn2cnc3sc(-c4ccnc(F)c4)cc3c2=O)c1` was run?
Answer: Its pIC50 is 7.08.

Question: What about the pIC50 [2] of the same compound?
Answer: The pIC50 was 5.98.

Question: Which results are given for `Nc1cc(-c2cc3c(=O)n(Cc4cccc(C(F)(F)F)c4)cnc3s2)ccn1`?
Answer: pIC50 [1]: 7.60; pIC50 [2]: 6.31

Question: With `COc1cccc(Cn2cnc3sc(-c4ccc5[nH]ncc5c4)cc3c2=O)c1` as the compound, how does the pIC50 [1] read?
Answer: The pIC50 was 8.70.

Question: And the pIC50 [2]?
Answer: The pIC50 was 7.70.

Question: With `COc1cccc(Cn2cnc3sc(-c4cccc5[nH]ccc45)cc3c2=O)c1` as the compound, how does the pIC50 [1] read?
Answer: Its pIC50 is 6.23.

Question: And the pIC50 [2]?
Answer: Its pIC50 is < 5.00.

Question: Which results are given for `COc1ccc(Cn2cnc3sc(-c4ccnc(N)c4)cc3c2=O)cc1`?
Answer: pIC50 [1]: 7.34; pIC50 [2]: 5.84

Question: With `COc1ccc(Cn2cnc3sc(-c4ccnc5[nH]ccc45)cc3c2=O)cc1` as the compound, how does the pIC50 [1] read?
Answer: Its pIC50 is 8.70.

Question: What about the pIC50 [2] of the same compound?
Answer: Its pIC50 is 7.89.

Question: With `COc1cc(Cn2cnc3sc(-c4ccnc(N)c4)cc3c2=O)cc(OC)c1` as the compound, how does the pIC50 [1] read?
Answer: Its pIC50 is 7.24.

Question: And the pIC50 [2]?
Answer: The pIC50 was < 5.00.

Question: What does the source list for `COc1cccc(Cn2ncc3cc(-c4ccc5[nH]ncc5c4)ccc3c2=O)c1`?
Answer: pIC50 [1]: 6.40; pIC50 [2]: < 5.00

Question: What does the source list for `COc1cccc(Cn2cnc3sc(-c4ccnc(N)c4)cc3c2=O)c1`?
Answer: pIC50 [1]: 9.00; pIC50 [2]: 7.74

Question: With `COc1cc(Cn2cnc3sc(-c4ccnc5[nH]ccc45)cc3c2=O)cc(OC)c1` as the compound, how does the pIC50 [1] read?
Answer: The pIC50 was 8.40.

Question: What about the pIC50 [2] of the same compound?
Answer: Its pIC50 is 7.13.

Question: With `COc1cccc(CN2CCc3cc(-c4ccc5[nH]ncc5c4)ccc3C2=O)c1` as the compound, how does the pIC50 [1] read?
Answer: The pIC50 was 6.20.

Question: What about the pIC50 [2] of the same compound?
Answer: Its pIC50 is 5.69.

Question: With `COc1cccc(Cn2cnc3sc(-c4ccncc4)cc3c2=O)c1` as the compound, how does the pIC50 [1] read?
Answer: Its pIC50 is 8.22.

Question: And the pIC50 [2]?
Answer: The pIC50 was 7.35.

Question: With `COc1ccc(Cn2cnc3sc(-c4ccnc(N)c4)cc3c2=O)cc1OC` as the compound, how does the pIC50 [1] read?
Answer: The pIC50 was 6.66.

Question: And the pIC50 [2]?
Answer: Its pIC50 is < 5.00.

Question: `COc1cccc(Cn2cnc3sc(-c4ccc(-c5ccncc5)cc4)cc3c2=O)c1` was tested. Which pIC50 [1] did it give?
Answer: The pIC50 was < 5.00.

Question: And the pIC50 [2]?
Answer: Its pIC50 is < 5.00.

Question: Which results are given for `COc1cccc(Cn2cnc3sc(-c4cccnc4)cc3c2=O)c1`?
Answer: pIC50 [1]: 5.46; pIC50 [2]: < 5.00

Question: Which results are given for `COc1cccc(Cn2cnc3sc(-c4ccnc5[nH]ccc45)cc3c2=O)c1`?
Answer: pIC50 [1]: 9.00; pIC50 [2]: 8.40

Question: Which results are given for `COc1ccc(Cn2cnc3sc(-c4ccnc5[nH]ccc45)cc3c2=O)cc1OC`?
Answer: pIC50 [1]: 8.40; pIC50 [2]: 7.60

Question: Which results are given for `Nc1cc(-c2cc3c(=O)n(Cc4cccc(F)c4)cnc3s2)ccn1`?
Answer: pIC50 [1]: 8.30; pIC50 [2]: 7.47

Question: How did the pIC50 [1] turn out when `COc1cccc(Cn2cnc3cc(-c4ccc5[nH]ncc5c4)ccc3c2=O)c1` was run?
Answer: The pIC50 was 7.06.

Question: And the pIC50 [2]?
Answer: The pIC50 was 5.51.

Question: Which results are given for `COc1cccc(Cn2ccc3cc(-c4ccc5[nH]ncc5c4)ccc3c2=O)c1`?
Answer: pIC50 [1]: 6.97; pIC50 [2]: 5.73
